These results are taken from ChEMBL document CHEMBL1933045, “Fused thiophene derivatives as MEK inhibitors” (Bioorg Med Chem Lett, 2012).

In general, IC50 refers to the concentration that gives 50% inhibition. For orientation: pIC50 means −log10 of the IC50, conventionally taken in molar units. Low values mean a large IC50, high ones a small IC50. What is called solubility is the concentration that dissolves in the medium under given conditions. One may read the inhibition in vivo as the drop in the measured response relative to a control, in per cent. Lower therefore signals little suppression. The term AUC(0-t) denotes the area under the concentration-time curve up to a stated or last time point. A higher AUC(0-t) goes with high exposure. For orientation: Cmax means the peak of the concentration-time curve.

Data set [1] has as its target Dual specificity mitogen-activated protein kinase kinase; MEK1/2 (Homo sapiens, UniProt P36507+Q02750). The experiment in a line: Inhibition of human MEK using fluorescein-labelled Erk-tide as substrate after 20 mins by IMAP assay. The essentials: (§1)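 Values are means of two experiments, IC50 in nM.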
The nature of data set [2]: Inhibition of Erk phosphorylation in human HT-29 cells. The class given is cell-based. In a few lines: as §1
Data set [3] concerns HT-29. The experiment in a line: Antiproliferative activity against human HT-29 cells. The class given is functional, cell-based. The essentials: as §1
The nature of data set [4]: Aqueous solubility of the compound at pH 7.4. The class given is physicochemical.
The test system of data set [5] is Mus musculus. Nature of the data set: Inhibition of Erk phosphorylation in PMA-stimulated whole blood in nude mouse bearing human HT-29 cells at 50 mg/kg, po after 18 hrs relative to control. It is filed as functional. The conditions noted are these: HT-29, Blood. In a few lines: (§2)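 Nude mice bearing HT-29 tumours, dosed p.o. with vehicle (0 h) or 50 mg/kg compound; pERK measured in PMA-stimulated whole blood at 1, 6 and 18 h post dose. Plasma drug by LC–MS/MS; significance versus vehicle by one-way ANOVA with Bonferroni post test.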

The subject of data set [6] is Mus musculus. Nature of the data set: Inhibition of Erk phosphorylation in human HT-29 cells xenografted in nude mouse at 50 mg/kg, po after 18 hrs. Background: Xenograft models place foreign cells or tissue in a host animal.
A short description of data set [7]: AUC (0 to last) in mouse at 10 mg/kg, po. It is filed as ADME, organism-based. Details: time 0 - last, dose 10 mg/kg, route oral. The conditions noted are these: plasma. The essentials:
(§3)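 Female nude mice, single oral dose 10 mg/kg; plasma drug levels measured over time; Cmax and AUClast derived.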

A short description of data set [8]: Intrinsic clearance in rat hepatocytes assessed per 10^6 cells. The class given is ADME, cell-based, Hepatocyte. The settings on record: read-out: CLH.
Data set [9] can be described thus: Cmax in mouse at 10 mg/kg, po. The class given is ADME, organism-based. Details: dose 10 mg/kg, route oral. The conditions noted are these: in vivo. The essentials: as §3
Data set [10] concerns Mus musculus. Nature of the data set: Inhibition of Erk phosphorylation in PMA-stimulated whole blood in nude mouse bearing human HT-29 cells at 50 mg/kg, po after 1 hr. The class given is functional, organism-based. Details: dose 50 mg/kg. The essentials: as §2
For data set [11], the system named is Mus musculus. Nature of the data set: Inhibition of Erk phosphorylation in PMA-stimulated whole blood in nude mouse bearing human HT-29 cells at 50 mg/kg, po after 6 hrs. Details: dose 50 mg/kg. The class given is functional, organism-based. The essentials:
as §2

Each structure is given as a SMILES string. pIC50: −log10 of the molar value. Values after ≈ are worked out from the molar mass of the structure shown. Active and inactive are the calls of the source. The calls are words filed in the database; no cut-off is given here.

In turn, `CC(C)(N)CNC(=O)c1c(Nc2ccc(I)cc2Cl)sc2c1CC(C)(C)CNC2=O` showed an IC50 in data set [1] of 18 nM. Also, the pIC50 was 7.89 in data set [2] and 6.95 in [3].
As for `CCOC(=O)c1c(Nc2ccc(I)cc2Cl)sc2c1CC(C)(C)CNC2=O`, the IC50 in [1] is on record as 2617 nM.
In data set [1], `CC1(C)CNC(=O)c2sc(Nc3ccc(I)cc3F)c(C(=O)O)c2C1` displayed an IC50 of 14 nM. The pIC50 in [2] is 6.01.
As for `CC1(C)CNC(=O)c2sc(Nc3ccc(I)cc3Cl)c(C(=O)NC[C@@H](O)CO)c2C1`, the IC50 in [1] is on record as 28 nM. Besides, the pIC50 in data set [2] is 7.37; in data set [3], 6.15.
For `CC1(C)CNC(=O)c2sc(Nc3ccc(I)cc3Cl)c(C(N)=O)c2C1`, in data set [1], the IC50 is 13 nM. In addition, the solubility entry in [4] (buffer) is reported as “Insoluble”. In addition, the results for the pIC50 in data set [2] and in data set [3] were 7.04 and 6.22, respectively.
The molecule `CC1(C)CNC(=O)c2sc(Nc3ccc(I)cc3Cl)c(C(=O)NCC[C@@H](O)CO)c2C1` came in with an IC50 in data set [1] of 200 nM. Also, the pIC50 in [2] was 6.14; in data set [3] it was 4.92.
In [1], `CC1(C)CNC(=O)c2sc(Nc3ccc(I)cc3F)c(C(=O)NOC[C@H](O)CO)c2C1` had an IC50 of 6 nM. For the same molecule, the pIC50 was 7.29 in data set [2] and 5.80 in [3].
For `CC1(C)CNC(=O)c2sc(Nc3ccc(I)cc3Cl)c(C(=O)N3CCNCC3)c2C1` the same measures were 456 nM, 7.35 and 5.98.
Consider `CC1(C)CNC(=O)c2sc(Nc3ccc(I)cc3F)c(C(=O)N[C@@H]3CCNC3)c2C1`, for which the IC50 in data set [1] amounted to 8 nM. In addition, the results for the pIC50 in data set [2] and in data set [3] were 8.05 and 7.27, respectively.
For `CC1(C)CNC(=O)c2sc(Nc3ccc(I)cc3Cl)c(C(=O)NOC[C@H](O)CO)c2C1` the same measures were 9 nM, 7.12 and 6.05.
Taken in the same sequence, the figures for `CC1(C)CNC(=O)c2sc(Nc3ccc(I)cc3F)c(C(=O)NOCCO)c2C1` were 7 nM, 7.74 and 6.47.
As for `CC1(C)CNC(=O)c2sc(Nc3ccc(I)cc3F)c(C(=O)NCCCO)c2C1`, in [1], the IC50 amounted to 309 nM. The pIC50 was 6.85 in data set [2] and 5.21 in [3].
Consider `CC1(C)CNC(=O)c2sc(Nc3ccc(I)cc3F)c(C(=O)NC[C@H]3CCCN3)c2C1`, for which, in data set [1], the IC50 came to 42 nM. The pIC50 in [2] is 7.66; in data set [3], 6.92.
In the case of `CC1(C)CNC(=O)c2sc(Nc3ccc(I)cc3F)c(C(=O)N[C@@H]3CCCNC3)c2C1`, the IC50 in data set [1] stood at 22 nM. Besides, the pIC50 is 8.30 in data set [2] and 7.04 in data set [3].
In turn, `CCOC(=O)c1c(Nc2ccc(I)cc2F)sc2c1CC(C)(C)CNC2=O` showed an IC50 in [1] of 305 nM.
`CNC(=O)c1c(Nc2ccc(I)cc2Cl)sc2c1CC(C)(C)CNC2=O` returned an IC50 in data set [1] of 226 nM. The pIC50 in data set [2] is 6.65; in data set [3], 5.79.
The molecule `CC1(C)CNC(=O)c2sc(Nc3ccc(I)cc3F)nc2C1` returned a half-inhibitory concentration (IC50) in data set [1] of 946 nM. Further, the pIC50 in data set [2] was 5.81; in [3], 5.05.
In [5], `CC(C)(N)CNC(=O)c1c(Nc2ccc(I)cc2F)sc2c1CC(C)(C)CNC2=O` showed an inhibition in vivo at 50 mg/kg of 35%. Also, the IC50 in data set [1] amounted to 14 nM. In addition, the inhibition entry in [6] is “inactive”. Moreover, in [7], the AUC(0-t) stood at 1240 ng·h/mL. Also, in data set [4] (aqueous, read-out: solubility), the solubility was determined as 210 µM (≈ 114 µg/mL). Further, the pIC50 in [2] was 8.22; in [3] it was 7.10. For the same molecule, the hepatocyte CLint in data set [8] was 2.6 µL/min/1e6 cells. This molecule also returned a Cmax in data set [9] of 323 ng/mL. The inhibition result in data set [10] and in data set [11] was “Active” each time.
In [1], `CC1(C)CNC(=O)c2sc(Nc3ccc(I)cc3F)c(C(N)=O)c2C1` returned an IC50 of 9 nM. The same molecule had a pIC50 in [3] of 6.80.
